Experimental data taken from PMC4109633 (Drug Design, Development and Therapy, 2014).
Marks after values point to notes of the source that are not given here.

How the values were obtained:
Format in all cases: cell-based
[1] = system: Salmonella typhimurium TA1535; assay: Cytotoxicity in liquid medium; details: mean ± SEM
Summary of the method: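 TA1535 was grown in broth microdilution with test compound at 25, 50 or 100 µM. Viability was expressed as % of untreated control (mean ± SEM), triplicate.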

[2] = system: Salmonella typhimurium TA1535; assay: Ames Salmonella/microsomal mutagenicity assay; details: presence of S9 mix, spontaneous 67.0±6.1
[3] = system: Salmonella typhimurium TA1535; assay: Antimutagenicity assay against sodium azide; details: for NaN3 mutagenicity (revertant colonies/plate; mean ± SEM): NaN3 2 μg/plate, spontaneous 29.3±5.3
Summary of the method: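 TA1535 was exposed to test compound at 10 or 20 µM with NaN₃ (2 µg/plate) in two schemes. In pre-exposure, compound and bacteria were shaken 30 min at 37°C before mutagen was added. In co-exposure, bacteria, mutagen and compound were incubated together 30 min at 37°C. Cells were then plated on minimal glucose agar, and revertants counted at 48 h, in triplicate. Mutant frequency = mutant colonies/viable colonies.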

[4] = system: Salmonella typhimurium TA1535; assay: Antimutagenicity assay against benzo[a]pyrene with S9 mix; details: for B[a]P mutagenicity (revertant colonies/plate; mean ± SEM): B[a]P 20 μM + S9 mix, spontaneous 105.0±13.1; for Mutant frequency (benzo[a]pyrene): mutant colonies/viable colonies; for Antimutagenic potential against B[a]P: low concentration investigated
[5] = co-exposure, 10 μM, mutant colonies/viable colonies
[6] = co-exposure, 20 μM, mutant colonies/viable colonies
[7] = pre-exposure, 10 μM, mutant colonies/viable colonies
[8] = pre-exposure, 20 μM, mutant colonies/viable colonies

| SMILES | Viability at fluoroarylbichalcophene concentrations (% of control) ([1]; 25 μM) | Viability at fluoroarylbichalcophene concentrations (% of control) ([1]; 50 μM) | Viability at fluoroarylbichalcophene concentrations (% of control) ([1]; 100 μM) | Fluoroarylbichalcophene mutagenicity (revertant colonies/plate; mean ± SEM) ([2]; 10 μM) [revertant colonies/plate] | Fluoroarylbichalcophene mutagenicity (revertant colonies/plate; mean ± SEM) ([2]; 20 μM) [revertant colonies/plate] | NaN3 mutagenicity (revertant colonies/plate; mean ± SEM) ([3]; co-exposure, 10 μM) [revertant colonies/plate] | Mutant frequency (sodium azide) [3, 5] | NaN3 mutagenicity (revertant colonies/plate; mean ± SEM) ([3]; co-exposure, 20 μM) [revertant colonies/plate] | Mutant frequency (sodium azide) [3, 6] | NaN3 mutagenicity (revertant colonies/plate; mean ± SEM) ([3]; pre-exposure, 10 μM) [revertant colonies/plate] | Mutant frequency (sodium azide) [3, 7] | NaN3 mutagenicity (revertant colonies/plate; mean ± SEM) ([3]; pre-exposure, 20 μM) [revertant colonies/plate] | Mutant frequency (sodium azide) [3, 8] | B[a]P mutagenicity (revertant colonies/plate; mean ± SEM) ([4]; co-exposure, 10 μM) [revertant colonies/plate] | Mutant frequency (benzo[a]pyrene) ([4]; co-exposure, 10 μM) | B[a]P mutagenicity (revertant colonies/plate; mean ± SEM) ([4]; co-exposure, 20 μM) [revertant colonies/plate] | B[a]P mutagenicity (revertant colonies/plate; mean ± SEM) ([4]; pre-exposure, 10 μM) [revertant colonies/plate] | Mutant frequency (benzo[a]pyrene) ([4]; pre-exposure, 10 μM) | B[a]P mutagenicity (revertant colonies/plate; mean ± SEM) ([4]; pre-exposure, 20 μM) [revertant colonies/plate] | Mutant frequency (benzo[a]pyrene) ([4]; pre-exposure, 20 μM) | other results |
| --- | --- | --- | --- | --- | --- | --- | --- | --- | --- | --- | --- | --- | --- | --- | --- | --- | --- | --- | --- | --- | --- |
| N#Cc1ccc(-c2ccc(-c3cccs3)o2)cc1F [Compound 4d, 2-Fluoro-4-(5-(thiophen-2-yl)furan-2-yl)benzonitrile] | 71.7±5.0 % of control | 59.7±4.7 ^a % of control | 3.0±0.2 ^a % of control | 68.7±6.0 | 67.7±6.1 | 47.7±2.7 | 0.92 | 49.7±6.4 | 0.94 | 36.0±2.7 | 0.69 | 29.7±4.0 | 0.56 | 287.7±16.0 | 4.38 | 204.0±5.3 | 271.0±16.5 | 4.12 | 271.0±12.2 | 4.37 | Mutant frequency (benzo[a]pyrene) ([4]; co-exposure, 20 μM): 3.29; Antimutagenic potential against B[a]P ([4]; co-exposure): no significant activity |
| N#Cc1ccc(-c2ccc(-c3cccs3)s2)cc1F [Compound 4e, 4-(2,2′-Bithiophen-5-yl)-2-fluorobenzonitrile] | 104.0±9.9 % of control | 64.7±8.1 ^a % of control | 22.3±2.2 ^a % of control | 65.3±6.2 | 66.7±6.7 | 36.7±4.7 | 0.66 | 25.0±5.6 | 0.48 | 24.7±3.5 | 0.44 | 21.7±2.1 | 0.42 | 282.3±16.6 | 4.28 | 285.0±18.1 | 241.3±11.0 | 3.66 | 201.0±10.5 | 3.09 | Mutant frequency (benzo[a]pyrene) ([4]; co-exposure, 20 μM): 4.38; Antimutagenic potential against B[a]P ([4]; co-exposure): no significant activity |
| Cl.N=C(N)c1ccc(-c2ccc(-c3cccs3)o2)cc1F [Compound 5d, 2-Fluoro-4-(5-(thiophen-2-yl)furan-2-yl)benzamidine hydrochloride salt] | 105.7±4.6 % of control | 65.3±3.9 ^a % of control | 49.3±3.8 ^a % of control | 65.0±7.0 | 67.7±6.0 | 43.3±6.8 | 0.76 | 20.0±1.0 | 0.40 | 65.0±5.0 | 1.14 | 44.3±4.5 | 0.88 | 109.7±8.3 | – | 101.0±6.0 | 261.0±8.5 | 4.19 | 216.7±14.3 | 3.28 | – |
| Cl.N=C(N)c1ccc(-c2ccc(-c3cccs3)o2)c(F)c1 [Compound 5c, 3-Fluoro-4-(5-(thiophen-2-yl)furan-2-yl)benzamidine hydrochloride salt] | 71.3±6.4 % of control | 58.7±4.2 ^a % of control | 28.7±3.0 ^a % of control | 70.0±5.9 | 66.0±3.5 | 25.7±1.8 | 0.48 | 24.0±3.0 | 0.47 | 102.0±7.2 | 1.91 | 33.3±8.7 | 0.65 | 110.7±10.5 | – | 111.0±10.2 | 148.7±9.8 | 2.23 | 124.0±5.3 | 2.02 | Antimutagenic potential against NaN3 ([3]; pre-exposure, only at 20 μM): strong (40% or more reduction means strong antimutagenic activity) |
| N#Cc1ccc(-c2ccc(-c3ccco3)o2)c(F)c1 [Compound 4a, 4-(2,2′-Bifuran-5-yl)-3-fluorobenzonitrile] | 100.0±8.5 % of control | 66.3±5.6 ^a % of control | 45.7±3.5 ^a % of control | 63.3±5.5 | 69.7±7.0 | 75.0±2.3 | – | 34.3±4.9 | 0.69 | 47.7±6.5 | 0.99 | 26.0±5.5 | 0.52 | 270.0±19.0 | 4.08 | 268.0±16.6 | 267.0±11.0 | 4.04 | 267.7±13.0 | 4.14 | Mutant frequency (benzo[a]pyrene) ([4]; co-exposure, 20 μM): 4.14 |
| [N-]=[N+]=[N-].[Na+] [NaN3, sodium azide, reference compound] | – | – | – | – | – | – | – | – | – | – | – | – | – | – | – | – | – | – | – | – | Mutant frequency, NaN3 alone ([3]; NaN3 without fluoroarylbichalcophene, mutant colonies/viable colonies): 2.65 (100) |
